The text below walks through data of ChEMBL document CHEMBL1828528, “Acyclic nucleoside thiophosphonates as potent inhibitors of HIV and HBV replication” (Eur J Med Chem, 2011).

Activity calls are given as the source filed them. No cut-off for these calls is given here.

Data set [1] in a line: Cytotoxicity against human HuH7 cells. Type of data set: cell-based. The following applies: Huh-7 cells.
A short description of data set [2]: Half life of the compound in complete culture medium by HPLC analysis. It counts as physicochemical. The gist of the method: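 Compound diluted to 0.1 mM final in RPMI-1640 with 10% heat-inactivated FCS and incubated at 37 °C up to 24 h. Timed aliquots frozen at −80 °C, then analysed by reverse-phase HPLC with on-line filtration: C18 column, triethylammonium bicarbonate pH 7.5/acetonitrile gradient, detection at 260 nm. Half-life calculated.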

For data set [3], the system named is Human immunodeficiency virus 1. The data set can be described thus: Antiviral activity against HIV1 clade B isolate 2056 infected in human H9 cells assessed as inhibition of viral replication. It counts as functional, organism-based. As to conditions: Human immunodeficiency virus 1, clade B isolate 2056, H9. The gist of the method:
(§1)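 H9 cells infected with HIV-1 clinical isolates of clades A, B, C, D, A/E, F and G, in the presence of graded compound concentrations. EC50 is the concentration reducing viral replication by 50%.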

The subject of data set [4] is Feline coronavirus. The data set can be described thus: Antiviral activity against Feline coronavirus infected in CrFK cells assessed as inhibition of virus-induced cytopathic effect up to 200 uM measured on day 3 post infection by microscopic analysis. Type of data set: functional, organism-based. The gist of the method:
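Confluent CrFK cells inoculated with 100 CCID50 of virus. Compounds up to 200 μM added after 1–2 h adsorption. Cytopathic effect recorded microscopically at day 3 relative to untreated controls.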

The test system of data set [5] is Human immunodeficiency virus 1. The data set can be described thus: Antiviral activity against HIV1 clade F isolate 2338 infected in human H9 cells assessed as inhibition of viral replication. The following applies: Human immunodeficiency virus 1, clade F isolate 2338, H9. It counts as functional, organism-based. The gist of the method: as §1
In data set [6] the test system is Coxsackievirus B4. Briefly: Antiviral activity against Coxsackie virus B4 infected in HeLa cells assessed as inhibition of virus-induced cytopathic effect up to 200 uM measured on day 3 post infection by microscopic analysis. Type of data set: functional, organism-based. The gist of the method:
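HeLa monolayers at confluency infected with 100 CCID50 of virus. Compound dilutions up to 200 μM added after 1–2 h adsorption. Cytopathic effect recorded microscopically on day 3 relative to untreated controls.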
On the technique in general: Protection from cytopathic effect is a common read-out in antiviral testing.

In data set [7] the test system is Human immunodeficiency virus 1. The data set can be described thus: Antiviral activity against HIV1 clade B isolate 2101 infected in human H9 cells assessed as inhibition of viral replication. It counts as functional, organism-based. The following applies: Human immunodeficiency virus 1, clade B isolate 2101, H9. The gist of the method:
as §1

Data set [8] deals with Human immunodeficiency virus 1. Briefly: Antiviral activity against HIV1 clade A/E isolate 2165 infected in human H9 cells assessed as inhibition of viral replication. Type of data set: functional, organism-based. The following applies: Human immunodeficiency virus 1, clade A/E isolate 2165, H9. The gist of the method: as §1
Data set [9] deals with Human immunodeficiency virus 1. The data set can be described thus: Ratio EC50 for PMEA to compound for HIV1 clade B isolate 2101 infected in human H9 cells assessed as inhibition of viral replication. It counts as functional. The gist of the method: (§2)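 Ratio computed as EC50 of PMEA divided by EC50 of the test compound, both measured against the same clinical isolate in H9 cells.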

The subject of data set [10] is Human immunodeficiency virus 1. The data set can be described thus: Antiviral activity against 6250 TCID50 wild type HIV1 LAI infected in human H9 cells assessed as reduction in viral replication measured on day 7 post infection by reverse transcriptase activity. The following applies: Human immunodeficiency virus 1, LAI, H9, 168 h. Type of data set: functional, organism-based. The gist of the method:
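H9 cells in RPMI-1640/10% FCS given graded compound concentrations, then infected with a high inoculum of 6250 TCID50 HIV-1 LAI. Supernatant reverse transcriptase activity measured on day 7 post infection. EC50 taken as the concentration giving 50% reduction of viral replication.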

Data set [11] concerns Human respirovirus 3. The data set can be described thus: Antiviral activity against Parainfluenza virus 3 infected in african green monkey Vero cells assessed as inhibition of virus-induced cytopathic effect up to 200 uM measured on day 3 post infection by microscopic analysis. It counts as functional, organism-based. The gist of the method: (§3)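 Confluent Vero cell monolayers inoculated with 100 CCID50 of virus. Compound added after 1–2 h adsorption, tested up to 200 μM. Microscopic CPE scoring on day 3 post infection versus untreated controls.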

Data set [12] deals with Human immunodeficiency virus 1. The data set can be described thus: Ratio EC50 for PMEA to compound for HIV1 clade B isolate 1722 infected in human H9 cells assessed as inhibition of viral replication. It counts as functional. The gist of the method:
as §2

In data set [13] the test system is HeLa. Briefly: Cytotoxicity against human HeLa cells up to 200 uM. It counts as cell-based. The gist of the method: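 Uninfected confluent Vero, CrFK, HEL or HeLa cultures incubated with serial compound dilutions (up to 200 μM) for the same period as the antiviral assays. Minimal toxic concentration is the lowest giving microscopically detectable alteration of cell morphology.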

Data set [14] deals with Human immunodeficiency virus 1. Briefly: Ratio EC50 for PMEA to compound for HIV1 clade A isolate 4113 infected in human H9 cells assessed as inhibition of viral replication. It counts as functional. The gist of the method:
as §2

Data set [15] concerns Hepatitis B virus. The data set can be described thus: Antiviral activity against Hepatitis B virus infected in human HuH7 cells assessed as reduction in viral DNA level treated day 3 to day 8 post transfection by real time quantitative PCR analysis. Type of data set: functional, organism-based. The following applies: Huh-7.
In data set [16] the test system is Human immunodeficiency virus 1. The data set can be described thus: Ratio EC50 for PMEA to compound for HIV1 clade F isolate 2338 infected in human H9 cells assessed as inhibition of viral replication. It counts as functional. The gist of the method:
as §2

For data set [17], the system named is Human immunodeficiency virus 1. Briefly: Antiviral activity against HIV1 clade B isolate 1722 infected in human H9 cells assessed as inhibition of viral replication. As to conditions: Human immunodeficiency virus 1, clade B isolate 1722, H9. It counts as functional, organism-based. The gist of the method: as §1
The subject of data set [18] is Human immunodeficiency virus 1. The data set can be described thus: Ratio EC50 for PMEA to compound for HIV1 clade D isolate 1649 infected in human H9 cells assessed as inhibition of viral replication. It counts as functional. The gist of the method: as §2
Data set [19] concerns Human immunodeficiency virus 1. Briefly: Ratio EC50 for PMEA to compound for HIV1 clade C isolate 4110 infected in human H9 cells assessed as inhibition of viral replication. Type of data set: functional. The gist of the method: as §2
For data set [20], the system named is Human alphaherpesvirus 1. Briefly: Antiviral activity against TK-deficient and ACR-resistant Herpes simplex virus type 1 KOS infected in HEL cells assessed as inhibition of virus-induced cytopathic effect. Type of data set: functional, organism-based. As to conditions: Human alphaherpesvirus 1, KOS. The gist of the method:
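Confluent HEL cell monolayers inoculated with 100 CCID50 of virus. Compounds added after a 1–2 h adsorption period. Virus-induced cytopathic effect scored microscopically at 3 days post infection as % of untreated controls. EC50 derived from graphical plots.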

Data set [21] relates to CCRF-CEM. The data set can be described thus: (§4) Cytotoxicity against human CEM cells. It counts as cell-based. The following applies: ccrf-cem. The gist of the method:
(§5)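 Mock-infected CEM cells cultured alongside the anti-HIV assay with compound dilutions for 4 days at 37 °C. CC50 is the concentration inhibiting CEM cell proliferation by 50%.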

The test system of data set [22] is Punta Toro virus. Briefly: Antiviral activity against Punta Toro virus infected in african green monkey Vero assessed as inhibition of virus-induced cytopathic effect cells up to 200 uM measured on day 3 post infection by microscopic analysis. It counts as functional, organism-based. The gist of the method: as §3
The test system of data set [23] is Human immunodeficiency virus 1. The data set can be described thus: Ratio EC50 for PMPA to compound for HIV1 clade D isolate 1649 infected in human H9 cells assessed as inhibition of viral replication. It counts as functional.
Data set [24] relates to Human immunodeficiency virus 1. Briefly: Ratio EC50 for PMPA to compound for HIV1 clade C isolate 2914 infected in human H9 cells assessed as inhibition of viral replication. Type of data set: functional.
The test system of data set [25] is Human immunodeficiency virus 1. The data set can be described thus: Ratio EC50 for PMPA to compound for HIV1 clade B isolate 2056 infected in human H9 cells assessed as inhibition of viral replication. It counts as functional.
A short description of data set [26]: Stability of compound in complete culture medium assessed as compound degradation into 9-(2-Phosphonomethoxypropyl)-adenine after 24 hrs by HPLC analysis. Type of data set: physicochemical. The gist of the method:
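Compound diluted to 0.1 mM final in one of two media and incubated at 37 °C: RPMI-1640 with 10% heat-inactivated FCS, or CEM-SS cell extract (soluble proteins 3 mg/mL in 10 mM Tris-HCl pH 7.4, 140 mM KCl). Aliquots were taken over time, frozen at −80 °C, then run on C18 reverse-phase HPLC with on-line filtration, TEAB/acetonitrile gradient and 260 nm detection. Degradation products were identified by co-injection.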

Data set [27] can be described thus: as §4. Type of data set: cell-based, CCRF-CEM. As to conditions: CCRF-CEM (CEM) cells. The gist of the method: as §5

What is called CC50 is the concentration at which the toxic effect on the cells reaches its halfway point. Usually half-life stands for how long it takes for the measured level to halve. In general, EC50 refers to the midpoint of the concentration-response curve. As to `Nc1ncnc2c1ncn2CCOCP(=O)([O-])[S-].[Na+].[Na+]` (stereo unspecified), the CC50 is more than 150 µM in data set [1] and 233 µM in data set [21]. Moreover, in data set [2], the half-life was more than 24 h. Besides, the 50% effective concentration (EC50) in data set [3] worked out at 3.41 µM; in [5], 0.22 µM; in data set [7], 0.49 µM; in data set [8] it was 0.3 µM; in data set [10], 17 µM; in [15], 4.5 µM. Further, the concentration for a half-maximal effect (EC50) in data set [17] came out at 2.8 µM; in data set [20], 24 µM. Besides, the inhibition entry in data set [4], in data set [6], in data set [11] and in [22] was “inactive” throughout. Further, the “Ratio EC50” value in data set [9] was 7.16; in data set [12] it was 0.66; in data set [14] it was 10.8; in data set [16], 0.86; in data set [18] it was 0.11; in [19], 6. Also, the Activity entry in data set [13] is “Non-toxic”.

As to `C[C@H](Cn1cnc2c(N)ncnc21)OCP(=O)([O-])[S-].[Na+].[Na+]` (stereo partly specified), the 50% cytotoxic concentration (CC50) in data set [1] was more than 150 µM; in [27], more than 250 µM. Further, the half-life in data set [2] is more than 24 h. For the same compound, the EC50 turned out to be 0.45 µM in [3]; 0.2 µM in data set [5]; 0.47 µM in data set [7]; 0.34 µM in data set [8]; 9.7 µM in data set [10]; 0.51 µM in data set [17]. Moreover, the EC50 in [20] was determined as 80 µM. In addition, the inhibition entry in data set [4], in data set [6], in [11] and in [22] was “inactive” each time. Further, the “Ratio EC50” value was 0.14 in data set [23], 0.89 in data set [24] and 2.77 in [25]. The figures for the Activity in [26] and in data set [13] were 77% and “Non-toxic”, respectively.
